Results: ChEMBL document CHEMBL4342523, “Discovery and Development of S6821 and S7958 as Potent TAS2R8 Antagonists” (J Med Chem, 2020)
Converted amounts (≈) assume the structure as drawn.

What was measured:
[1] = biological target: T1, Taste receptor type 2 member 8 (Homo sapiens, UniProt Q9NYW2); experiment: Antagonist activity at recombinant human TAS2R8 stably expressed in cells co-expressing Galpha16gust44 assessed as inhibition of andrographolide-induced intracellular calcium level measured for 100 secs by fluo-4 dye based FLIPR assay; format: functional, cell-based
T1 sequence (Q9NYW2 whole entry): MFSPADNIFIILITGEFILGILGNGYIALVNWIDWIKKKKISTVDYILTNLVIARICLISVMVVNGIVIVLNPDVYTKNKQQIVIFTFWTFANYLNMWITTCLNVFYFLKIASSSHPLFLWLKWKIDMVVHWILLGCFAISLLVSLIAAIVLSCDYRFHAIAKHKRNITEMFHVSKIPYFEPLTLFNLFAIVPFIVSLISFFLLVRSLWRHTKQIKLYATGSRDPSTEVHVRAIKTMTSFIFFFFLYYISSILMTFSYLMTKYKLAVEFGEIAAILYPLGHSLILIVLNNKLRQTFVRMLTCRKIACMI
Procedure, shortened: (§1)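 Recombinant cells stably expressing G16t44 chimera and TAS2R8 (clones isolated by limiting dilution), plated 24 h before assay; loaded with fluo-4 in PBS 60 min, washed, rested 15 min in dark at RT. Andrographolide agonist at its EC80, premixed with antagonist and added together; final DMSO 0.5%. Baseline read 10 s, then fluorescence followed 100 s on FLIPR.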

[2] = Ratio of solubility of the compound in pH 7.1 buffer measured after 24 hrs to IC50 for antagonist activity at recombinant human TAS2R8 expressed in cells co-expressing Galpha16gust44 assessed as inhibition of andrographolide-induced intracellular calcium level; format: cell-based
[3] = Solubility of the compound in pH 7.1 buffer measured after 24 hrs; format: physicochemical
[4] = Stability of the compound in pH 7.1 buffer assessed as parent compound remaining measured after 24 hrs at 100 degC; format: physicochemical; conditions: read-out: Stability
[5] = Stability of the compound in pH 2.8 buffer assessed as parent compound remaining measured after 24 hrs at 100 degC; format: physicochemical; conditions: read-out: Stability
[6] = Drug metabolism in pH <6.5 buffer assessed as S6821 formation measured under room temperature
[7] = biological target: T2, Taste receptor type 2 member 8 (Homo sapiens) (UniProt Q9NYW2); experiment: Antagonist activity at recombinant human TAS2R8 stably expressed in cells co-expressing Galpha16gust44 assessed as inhibition of andrographolide-induced intracellular calcium level at 10 uM measured for 100 secs by fluo-4 dye based FLIPR assay relative to control; format: functional, cell-based; procedure, shortened: as §1
T2 sequence (whole entry): T1 sequence (Q9NYW2 whole entry)

IC50 [1]	Compound	further results
1700 to 2000 nM	Cc1noc(C)c1Cn1cc(NC(=O)c2ccccc2)cn1	
700 nM	COc1ccc(C(=O)Nc2cnn(Cc3c(C)noc3C)c2)cc1	
3000 nM	Cc1noc(C)c1Cn1cc(NC(=O)c2ccc3ocnc3c2)cn1	
1900 nM	COc1ccccc1C(=O)Nc1cnn(Cc2c(C)noc2C)c1	
4000 nM	Cc1noc(C)c1Cn1cc(NS(=O)(=O)c2ccccc2)cn1	
700 nM	COc1cccc(C(=O)Nc2cnn(Cc3c(C)noc3C)c2)n1	
500 nM	Cc1noc(C)c1Cn1cc(NC(=O)c2ccc(O)cc2)cn1	
700 nM	COc1cccc(C(=O)Nc2cnn(Cc3c(C)noc3C)c2)c1	
1000 nM	COc1ccc(C(=O)Nc2cnn(Cc3c(C)noc3C)c2)cc1OC	
2300 nM	CCSc1ncccc1C(=O)Nc1cnn(Cc2c(C)noc2C)c1	inhibition [7]: 50%
2300 nM	Cc1noc(C)c1Cn1cc(NC(=O)c2ccccn2)cn1	
800 nM	Cc1noc(C)c1Cn1cc(NC(=O)CCCc2ccccc2)cn1	
800 nM	Cc1noc(C)c1Cn1cc(NC(=O)Cc2ccccc2)cn1	
1100 nM	COc1ncccc1C(=O)Nc1cnn(Cc2c(C)noc2C)c1	
400 nM	Cc1noc(C)c1Cn1cc(NC(=O)c2cccc(O)c2)cn1	
2000 nM	Cc1noc(C)c1Cn1cc(NC(=O)Nc2ccccc2)cn1	
1000 nM	Cc1noc(C)c1Cn1cc(NC(=O)NCc2ccccc2)cn1	
300 nM	Cc1noc(C)c1Cn1cc(NC(=O)c2ccc3[nH]ccc3c2)cn1	
400 nM	Cc1noc(C)c1Cn1cc(NC(=O)CCc2ccccc2)cn1	
1000 nM	Cc1noc(C)c1Cn1cc(NC(=O)c2ccccc2O)cn1	

Further lines, the molecule ahead of its results:

Compound	IC50 [1]	further results
CNC(=O)c1cccc(CN2CC(=O)N(c3cnn(Cc4c(C)noc4C)c3)C2=O)c1	100 nM	
COC(=O)c1cccc(CN2CC(=O)N(c3cnn(Cc4c(C)noc4C)c3)C2=O)c1	100 nM	
Cc1noc(C)c1Cn1cc(N2C(=O)[C@@H](C)N(Cc3cccc(O)c3)C2=O)cn1		Ratio [2]: 3390; solubility at 24 h [3]: 61 µM (≈ 24.1 µg/mL); remaining at 24 h [4]: 92%; remaining at 24 h [5]: > 99%
Cc1noc(C)c1Cn1cc(N2C(=O)N(Cc3cccc(O)c3)C(C)(CO)C2=O)cn1 (stereo not drawn)	100 nM	Ratio [2]: 2660; solubility at 24 h [3]: 356 µM (≈ 151 µg/mL); remaining at 24 h [4]: 43%; remaining at 24 h [5]: > 99%
Cc1noc(C)c1CN1CC(=O)N(c2cnn(Cc3c(C)noc3C)c2)C1=O	400 nM	
Cc1noc(C)c1Cn1cc(N2C(=O)CN(Cc3ccccn3)C2=O)cn1	1000 nM	
COc1ccc(OC)c(C(=O)Nc2cnn(Cc3c(C)noc3C)c2)c1	300 nM	
Cc1noc(C)c1Cn1cc(NC(=O)N(CC(=O)O)Cc2cccc(O)c2)cn1		Drug metabolism [6]: Metabolite detected
Cc1noc(C)c1Cn1cc(N2C(=O)CNC2=O)cn1	900 nM	
Cc1noc(C)c1Cn1cc(N2Cc3ccccc3C2=O)cn1	9000 nM	
Cc1noc(C)c1Cn1cc(N2C(=O)N(Cc3cccc(O)c3)C3(CCC3)C2=O)cn1	40 nM	Ratio [2]: 77; solubility at 24 h [3]: 3 µM (≈ 1.26 µg/mL); remaining at 24 h [4]: 98%; remaining at 24 h [5]: 97%
Cc1noc(C)c1Cn1cc(N2C(=O)CN(CC3CCCO3)C2=O)cn1 (stereo not drawn)	1000 nM	
Cc1noc(C)c1Cn1cc(N2C(=O)c3ccccc3C2=O)cn1	200 nM	solubility at 24 h [3]: 12 µM (≈ 3.87 µg/mL); remaining at 24 h [4]: 5%; remaining at 24 h [5]: 3%
Cc1noc(C)c1Cn1cc(N2C(=O)C(=O)N(Cc3ccccc3)C2=O)cn1	2000 nM	
COc1cncc(C(=O)Nc2cnn(Cc3c(C)noc3C)c2)c1	800 nM	
Cc1noc(C)c1Cn1cc(N2C(=O)CN(Cc3ccccc3O)C2=O)cn1	100 nM	
Cc1cc(CN2CC(=O)N(c3cnn(Cc4c(C)noc4C)c3)C2=O)n(C)n1	200 nM	
COc1ccccc1CN1CC(=O)N(c2cnn(Cc3c(C)noc3C)c2)C1=O	100 nM	Ratio [2]: 267; solubility at 24 h [3]: 16 µM (≈ 6.33 µg/mL)
Cc1noc(C)c1Cn1cc(N2C(=O)CN(Cc3ccc(O)cc3)C2=O)cn1	40 nM	
Cc1noc(C)c1Cn1cc(N2C(=O)CN(Cc3cccc(C(=O)O)c3)C2=O)cn1	2000 nM	
Cc1noc(C)c1Cn1cc(N2C(=O)[C@H](C)N(Cc3cccc(O)c3)C2=O)cn1		Ratio [2]: 3750; solubility at 24 h [3]: 60 µM (≈ 23.7 µg/mL); remaining at 24 h [4]: 92%; remaining at 24 h [5]: > 99%
Cc1noc(C)c1Cn1cc(N2C(=O)CN(Cc3ccccc3)C2=O)cn1	200 nM	solubility at 24 h [3]: 70 µM (≈ 25.6 µg/mL); remaining at 24 h [4]: 60%; remaining at 24 h [5]: > 99%
Cc1noc(C)c1Cn1cc(N2CCN(Cc3ccccc3)C2=O)cn1	1000 nM	
Cc1noc(C)c1Cn1cc(N2C(=O)CN(CC3CCCCC3)C2=O)cn1	300 nM	
Cc1noc(C)c1Cn1cc(N2C(=O)CN(Cc3ccccc3F)C2=O)cn1	100 nM	Ratio [2]: 600; solubility at 24 h [3]: 51 µM (≈ 19.6 µg/mL)
Cc1noc(C)c1Cn1cc(N2C(=O)[C@H](CO)N(Cc3cccc(O)c3)C2=O)cn1		Ratio [2]: 57600; solubility at 24 h [3]: 2480 µM (≈ 1020 µg/mL); remaining at 24 h [4]: 2%; remaining at 24 h [5]: 53%
Cc1noc(C)c1Cn1cc(N2C(=O)N(Cc3cccc(O)c3)C3(CC3)C2=O)cn1		Ratio [2]: 1550; solubility at 24 h [3]: 31 µM (≈ 12.6 µg/mL); remaining at 24 h [4]: 96%; remaining at 24 h [5]: > 99%
